Calls of active or inactive are those of the source. No cut-off for these calls is given here. Residues, ends and D or L forms follow the SMILES beside them. *: point of attachment. X1 = Nc1ncnc2c1ncn2[C@@H]1O[C@H](CN(CCCN2CCC[C@H]2C(=O)*)CC[C@H](N)C(=O)O)[C@@H](O)[C@H]1O
Key:
[1] = target: T1, N-terminal Xaa-Pro-Lys N-methyltransferase 1 (Homo sapiens, UniProt Q9BV86); assay: Inhibition of recombinant human full-length His6-tagged NTMT1 (1 to 222 residues) expressed in Escherichia coli BL21-CodonPlus(DE3)-RIL competent cells using peptide substrate in presence of SAM by fluorescence assay
T1 sequence (Q9BV86 whole entry): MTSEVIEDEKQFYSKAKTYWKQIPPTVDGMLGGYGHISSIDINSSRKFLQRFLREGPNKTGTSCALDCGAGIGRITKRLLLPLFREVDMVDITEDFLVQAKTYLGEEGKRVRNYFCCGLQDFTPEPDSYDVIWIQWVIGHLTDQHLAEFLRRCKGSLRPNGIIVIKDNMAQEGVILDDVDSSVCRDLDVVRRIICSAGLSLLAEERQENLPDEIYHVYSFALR
Method in brief: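 SAHH-coupled fluorescence assay that tracks SAH formation by NTMT1. SAM and peptide substrate GPKRIA are each at their Km values. IC50 is taken from dose–response curves, n = 3.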

[2] = target: T2, N-terminal Xaa-Pro-Lys N-methyltransferase 1 (Homo sapiens) (UniProt Q9BV86); assay: (§1) Inhibition of recombinant human full-length His6-tagged NTMT1 (1 to 222 residues) expressed in Escherichia coli BL21-CodonPlus(DE3)-RIL competent cells assessed as reduction in GPKRIA trimethylation at 100 nM preincubated for 10 mins in presence of SAM followed by GPKRIA addition and measured after 20 mins by MALDI TOF-MS analysis
T2 sequence (whole entry): T1 sequence (Q9BV86 whole entry)
Method in brief: (§2)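 Orthogonal MALDI-MS assay that directly follows α-N-amine methylation of substrate peptide GPKRIA by NTMT1 over 20 min. Methylated peptide products were monitored by mass spectrometry.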

[3] = target: T2, N-terminal Xaa-Pro-Lys N-methyltransferase 1 (Homo sapiens); assay: as §1, with “di-methylation” for “trimethylation”; method in brief: as §2
[4] = target: T2, N-terminal Xaa-Pro-Lys N-methyltransferase 1 (Homo sapiens); assay: Inhibition of recombinant human full-length His6-tagged NTMT1 (1 to 222 residues) expressed in Escherichia coli BL21-CodonPlus(DE3)-RIL competent cells assessed as residual enzyme activity at 10 uM using GPKRIA as substrate preincubated for 10 mins in presence of SAM followed by substrate addition by fluorescence assay relative to control
Method in brief: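 NTMT1 residual activity […] with SAM and GPKRIA at Km. Values are means of triplicate experiments (n = 3).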

[5] = target: Protein arginine N-methyltransferase 1 (Rattus norvegicus) (UniProt Q63009); assay: Inhibition of rat His6-tagged PRMT1 expressed in Escherichia coli BL21(DE3) assessed as enzyme residual activity at 3.3 uM using H4-21 peptide as substrate preincubated for 10 mins in presence of SAM followed by substrate addition by fluorescence assay relative to control
Chain of Protein arginine N-methyltransferase 1 (Rattus norvegicus) (Q63009 whole entry, looked up): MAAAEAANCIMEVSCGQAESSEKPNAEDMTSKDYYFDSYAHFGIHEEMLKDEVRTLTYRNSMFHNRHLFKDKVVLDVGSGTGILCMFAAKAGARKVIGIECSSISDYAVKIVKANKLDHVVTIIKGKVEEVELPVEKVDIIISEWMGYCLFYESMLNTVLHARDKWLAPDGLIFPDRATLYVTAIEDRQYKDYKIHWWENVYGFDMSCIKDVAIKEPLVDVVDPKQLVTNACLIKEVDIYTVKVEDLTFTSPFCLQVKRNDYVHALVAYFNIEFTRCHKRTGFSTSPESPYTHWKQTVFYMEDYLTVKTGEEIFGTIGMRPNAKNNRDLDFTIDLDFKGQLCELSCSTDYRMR
Method in brief: (§3)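 Selectivity panel with inhibitor at 3.3, 10, 33 or 100 μM. Enzyme activity is given as percent of control, mean of duplicate experiments (n = 2).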

[6] = target: T3, Histone-lysine N-methyltransferase SETD7 (Homo sapiens) (UniProt Q8WTS6); assay: Inhibition of human His-tagged SETD7 (1 to 366 residues) expressed in Escherichia coli assessed as enzyme residual activity at 3.3 uM using H3-21 peptide as substrate preincubated for 10 mins in presence of SAM followed by substrate addition by fluorescence assay relative to control; method in brief: as §3
T3 sequence (whole entry): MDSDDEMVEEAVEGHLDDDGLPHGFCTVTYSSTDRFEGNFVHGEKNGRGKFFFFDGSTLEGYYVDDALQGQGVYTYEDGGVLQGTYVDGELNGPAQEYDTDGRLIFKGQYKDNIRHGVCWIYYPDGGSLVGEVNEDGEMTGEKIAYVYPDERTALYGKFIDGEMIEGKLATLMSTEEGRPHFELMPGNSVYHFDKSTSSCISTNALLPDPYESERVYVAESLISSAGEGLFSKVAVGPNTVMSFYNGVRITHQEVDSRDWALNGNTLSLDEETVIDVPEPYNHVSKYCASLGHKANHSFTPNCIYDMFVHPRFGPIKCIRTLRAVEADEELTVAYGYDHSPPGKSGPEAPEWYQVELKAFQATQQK

[7] = target: T3, Histone-lysine N-methyltransferase SETD7 (Homo sapiens); assay: (§4) Inhibition of human His-tagged SETD7 (1 to 366 residues) expressed in Escherichia coli assessed as enzyme residual activity at 10 uM using H3-21 peptide as substrate preincubated for 10 mins in presence of SAM followed by substrate addition by fluorescence assay relative to control; method in brief: as §3
[8] = target: T3, Histone-lysine N-methyltransferase SETD7 (Homo sapiens); assay: Inhibition of human His-tagged SETD7 (1 to 366 residues) expressed in Escherichia coli assessed as enzyme residual activity at 33 uM using H3-21 peptide as substrate preincubated for 10 mins in presence of SAM followed by substrate addition by fluorescence assay relative to control; method in brief: as §3
[9] = target: T4, Histone-lysine N-methyltransferase EHMT2 (Homo sapiens) (UniProt Q96KQ7); assay: as §4, with “His-tagged G9a (913” for “His-tagged SETD7 (1”, “to 1193” for “to 366”, “coli BL21-CodonPlus(DE3)-RIL” for “coli”, “at 100” for “at 10”; method in brief: as §3
T4 sequence (whole entry): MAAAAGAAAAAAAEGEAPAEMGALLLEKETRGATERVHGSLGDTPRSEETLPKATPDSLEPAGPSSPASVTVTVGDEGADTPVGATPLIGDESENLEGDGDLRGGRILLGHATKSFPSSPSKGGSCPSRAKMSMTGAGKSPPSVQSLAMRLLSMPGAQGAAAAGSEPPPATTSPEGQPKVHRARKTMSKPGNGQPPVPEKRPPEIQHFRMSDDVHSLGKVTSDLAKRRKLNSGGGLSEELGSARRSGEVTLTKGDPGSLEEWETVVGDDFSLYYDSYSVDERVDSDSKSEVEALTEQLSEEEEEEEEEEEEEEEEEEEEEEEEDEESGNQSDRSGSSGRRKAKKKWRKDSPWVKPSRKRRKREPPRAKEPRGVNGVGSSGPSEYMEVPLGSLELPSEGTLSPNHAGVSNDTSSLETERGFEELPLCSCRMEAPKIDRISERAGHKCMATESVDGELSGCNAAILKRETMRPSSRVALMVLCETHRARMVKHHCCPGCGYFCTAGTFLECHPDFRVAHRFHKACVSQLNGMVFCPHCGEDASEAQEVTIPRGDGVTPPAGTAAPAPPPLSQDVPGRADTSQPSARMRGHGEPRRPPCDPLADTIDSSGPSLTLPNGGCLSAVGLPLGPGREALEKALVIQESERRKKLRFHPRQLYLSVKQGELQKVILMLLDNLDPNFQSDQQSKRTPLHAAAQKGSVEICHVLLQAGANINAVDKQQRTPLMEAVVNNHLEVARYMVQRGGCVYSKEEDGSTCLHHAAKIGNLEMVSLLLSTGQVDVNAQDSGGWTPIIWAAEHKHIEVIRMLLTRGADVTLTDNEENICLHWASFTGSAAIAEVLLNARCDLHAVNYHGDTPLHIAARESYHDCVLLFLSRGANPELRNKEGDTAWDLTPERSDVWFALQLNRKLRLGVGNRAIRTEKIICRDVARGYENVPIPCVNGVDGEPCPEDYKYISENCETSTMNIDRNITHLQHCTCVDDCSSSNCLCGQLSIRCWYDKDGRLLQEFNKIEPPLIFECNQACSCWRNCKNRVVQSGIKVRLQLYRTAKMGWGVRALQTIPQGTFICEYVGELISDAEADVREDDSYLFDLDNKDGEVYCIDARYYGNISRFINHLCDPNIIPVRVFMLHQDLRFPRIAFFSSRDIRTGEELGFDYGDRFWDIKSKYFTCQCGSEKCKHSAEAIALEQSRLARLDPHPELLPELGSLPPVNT

[10] = target: Protein arginine N-methyltransferase 1 (Rattus norvegicus, UniProt Q63009); assay: Inhibition of rat His6-tagged PRMT1 expressed in Escherichia coli BL21(DE3) using H4-21 peptide as substrate preincubated for 10 mins in presence of SAM followed by substrate addition by fluorescence assay
Chain of Protein arginine N-methyltransferase 1 (Q63009 whole entry): as the sequence (Q63009 whole entry, looked up) above

[11] = Inhibition of Trypanosoma brucei N-terminal His6-tagged PRMT7 expressed in Escherichia coli BL21-CodonPlus(DE3)-RIL using H4-21 peptide as substrate preincubated for 10 mins in presence of SAM followed by substrate addition by fluorescence assay
[12] = target: T2, N-terminal Xaa-Pro-Lys N-methyltransferase 1 (Homo sapiens); assay: Bi-substrate inhibition of recombinant human full-length His6-tagged NTMT1 (1 to 222 residues) expressed in Escherichia coli BL21-CodonPlus(DE3)-RIL competent cells using varying levels of GPKRIA as substrate preincubated for 10 mins in presence of varying levels of SAM followed by substrate addition by fluorescence assay
Method in brief: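 Kinetic mechanism study in the SAHH-coupled fluorescence assay. IC50 curves were run at varying SAM with fixed GPKRIA, and at varying GPKRIA with fixed SAM. IC50 values were plotted against SAM or peptide concentration by linear regression.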

[13] = target: T2, N-terminal Xaa-Pro-Lys N-methyltransferase 1 (Homo sapiens); assay: Inhibition of recombinant human full-length His6-tagged NTMT1 (1 to 222 residues) expressed in Escherichia coli BL21-CodonPlus(DE3)-RIL competent cells at 10 uM using GPKRIA as substrate preincubated for 10 mins in presence of SAM followed by substrate addition by fluorescence assay

SMILES: N=C(N)NCCC[C@H](NC(=O)[C@H](CCCNC(=N)N)NC(=O)[C@H](CCCNC(=N)N)NC(=O)[C@@H]1CCCN1C(=O)CNCCCN(CC[C@H](N)C(=O)O)C[C@H]1O[C@@H](n2cnc3c(N)ncnc32)[C@H](O)[C@@H]1O)C(=O)N[C@@H](CO)C(N)=O
- IC50 [1]: 0.94 µM

SMILES: CC[C@H](C)[C@H](NC(=O)[C@H](CCCNC(=N)N)NC(=O)[C@H](CCCCN)NC(=O)[C@@H]1CCCN1C(=O)[C@@H]1CCCN1CCCN(CC[C@H](N)C(=O)O)C[C@H]1O[C@@H](n2cnc3c(N)ncnc32)[C@H](O)[C@@H]1O)C(=O)N[C@@H](C)C(N)=O (X1-PKRIA-NH2)
- inhibition [2]: Active
- inhibition [3]: Active
- Activity [4]: 14%
- Activity [5]: 97%
- Activity [6]: 94%
- Activity [7]: 99%
- Activity [8]: 97%
- Activity [9]: 78%
- IC50 [10]: > 33 µM
- IC50 [11]: > 10 µM
- inhibition [12]: Active

SMILES: Nc1ncnc2c1ncn2C1O[C@H](CN(CCCN2CCC[C@H]2C(=O)O)CC[C@H](N)C(=O)O)[C@@H](O)[C@H]1O (single isomer, unassigned)
- inhibition [13]: inactive

— ChEMBL document CHEMBL4390676, “Discovery of Bisubstrate Inhibitors for Protein N-Terminal Methyltransferase 1” (J Med Chem, 2019)
